In brackets after ≈: the same amount, converted by molar mass.

Series [1] can be described thus: Clearance in rat plasma. It counts as ADME, organism-based.
A further series concerns the target T1, Neuromedin-K receptor (Homo sapiens, UniProt P29371).
T1 sequence (P29371 whole entry): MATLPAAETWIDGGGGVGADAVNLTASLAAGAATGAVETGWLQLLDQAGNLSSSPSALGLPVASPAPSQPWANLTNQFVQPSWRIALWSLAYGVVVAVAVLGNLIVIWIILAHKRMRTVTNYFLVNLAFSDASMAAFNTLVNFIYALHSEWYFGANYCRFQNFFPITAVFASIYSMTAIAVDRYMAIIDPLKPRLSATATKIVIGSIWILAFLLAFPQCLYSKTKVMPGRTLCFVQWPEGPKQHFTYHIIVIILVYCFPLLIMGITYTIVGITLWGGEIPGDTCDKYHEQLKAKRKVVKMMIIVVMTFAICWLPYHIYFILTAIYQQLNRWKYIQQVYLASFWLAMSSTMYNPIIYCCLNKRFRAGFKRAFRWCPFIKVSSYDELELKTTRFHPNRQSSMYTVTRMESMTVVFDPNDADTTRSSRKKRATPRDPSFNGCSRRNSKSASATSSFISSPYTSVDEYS
In words: Antagonist activity at human NK3 receptor expressed in CHO cells assessed as inhibition of senktide-induced calcium flux by FLIPR assay. The format is functional, cell-based. The procedure, abridged: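 FLIPR functional assay in CHO cells stably expressing human recombinant NK3 receptor. EC50 given as mean ± SEM (n ≥ 2), or as a single value where n = 1. Tested as 1:1 diastereomer mixtures unless marked as a single isomer.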
(Calcium assays in cells follow changes in intracellular calcium, usually with a dye or a luminescent sensor.)

A short description of series [2]: Equilibrium solubility of the compound. The format is physicochemical.
Series [3] in a line: Selectivity ratio of EC50 for human NK3 receptor to EC50 for NK1 receptor.
For series [4], the system named is MDR1. Description: Apparent permeability across MDCK cells expressing human MDR1. The format is ADME, cell-based, Canis lupus familiaris. The note with it: dog, MDCK-MDR1. The method in brief: (§1)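 Permeability measured in MDCK cells expressing human MDR1. Papp is expressed in 10^-6 cm/s and reported together with the efflux ratio.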
Series [5] can be described thus: Selectivity ratio of EC50 for human NK3 receptor to EC50 for NK2 receptor.
For the next series, the system named is Gerbillinae. In words: Reversal of senktide-induced locomotor activity in ip dosed gerbil. It counts as functional.
Series [6] in a line: Ratio of drug level in brain to plasma in rat at 3 umol/kg, iv after 1 hr. The format is ADME, organism-based. To be noted: brain and plasma, read-out: BPR. The procedure, abridged:
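Rat dosed iv at 3 µmol/kg. Total brain and plasma levels taken 1 h post dose, and their ratio reported.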

Series [7] can be described thus: Half life in rat. The format is ADME, organism-based. The note with it: in vivo.
Series [8] in a line: Lipophilicity, log D of the compound. The format is physicochemical. The note with it: octanol/water.
Series [9] has as its target Voltage-gated inwardly rectifying potassium channel KCNH2 (Homo sapiens, UniProt Q12809). In words: Inhibition of human ERG.
Series [10] can be described thus: Intrinsic clearance in human liver microsomes assessed per mg of protein. The format is ADME, Microsome. Background: Liver microsomes are vesicles of endoplasmic reticulum, rich in cytochrome P450 enzymes.
Series [11] deals with MDR1. Description: Efflux ratio of permeability in MDCK cells expressing human MDR1. The format is ADME, cell-based, Canis lupus familiaris. To be noted: dog, MDCK-MDR1. The method in brief:
as §1

The nature of series [12]: Oral bioavailability in rat. It counts as ADME, organism-based. The note with it: in vivo.
Series [13] can be described thus: Plasma clearance in dog. The format is ADME, organism-based, Canis lupus familiaris.
Series [14] is described as follows: Half life in dog. It counts as ADME, organism-based, Canis lupus familiaris. To be noted: in vivo.
Series [15] can be described thus: Oral bioavailability in dog. The format is ADME, organism-based, Canis lupus familiaris. To be noted: in vivo.

Sequence of Voltage-gated inwardly rectifying potassium channel KCNH2 (Q12809 whole entry): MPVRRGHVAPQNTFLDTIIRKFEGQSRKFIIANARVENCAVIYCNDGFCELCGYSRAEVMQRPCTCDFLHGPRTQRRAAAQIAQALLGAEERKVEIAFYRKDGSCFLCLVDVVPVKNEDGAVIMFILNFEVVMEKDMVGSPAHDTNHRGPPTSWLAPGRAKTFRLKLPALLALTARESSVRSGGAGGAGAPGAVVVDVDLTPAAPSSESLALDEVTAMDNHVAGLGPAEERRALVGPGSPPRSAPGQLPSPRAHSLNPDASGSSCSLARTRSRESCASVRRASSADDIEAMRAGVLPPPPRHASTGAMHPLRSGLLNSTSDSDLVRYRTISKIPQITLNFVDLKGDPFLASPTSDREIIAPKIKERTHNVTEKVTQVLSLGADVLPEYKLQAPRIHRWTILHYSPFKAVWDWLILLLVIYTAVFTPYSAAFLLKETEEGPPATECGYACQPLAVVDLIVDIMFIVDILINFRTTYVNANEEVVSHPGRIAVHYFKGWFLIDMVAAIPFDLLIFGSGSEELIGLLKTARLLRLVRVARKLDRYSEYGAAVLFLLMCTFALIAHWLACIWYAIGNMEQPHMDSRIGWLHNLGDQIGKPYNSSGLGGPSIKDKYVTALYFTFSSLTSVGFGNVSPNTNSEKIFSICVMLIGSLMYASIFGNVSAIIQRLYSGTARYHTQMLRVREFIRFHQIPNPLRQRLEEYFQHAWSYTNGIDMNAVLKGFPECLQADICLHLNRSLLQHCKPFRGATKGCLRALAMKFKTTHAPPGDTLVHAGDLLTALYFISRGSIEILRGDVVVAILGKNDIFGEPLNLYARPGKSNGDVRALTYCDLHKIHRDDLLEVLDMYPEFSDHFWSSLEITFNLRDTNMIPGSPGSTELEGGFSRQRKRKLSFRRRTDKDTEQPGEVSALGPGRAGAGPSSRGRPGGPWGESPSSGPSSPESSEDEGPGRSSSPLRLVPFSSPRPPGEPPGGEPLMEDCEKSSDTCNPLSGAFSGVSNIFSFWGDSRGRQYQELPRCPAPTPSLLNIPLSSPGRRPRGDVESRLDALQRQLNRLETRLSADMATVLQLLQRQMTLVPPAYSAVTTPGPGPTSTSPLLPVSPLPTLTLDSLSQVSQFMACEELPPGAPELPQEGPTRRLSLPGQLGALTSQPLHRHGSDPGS

`CC[C@H](NC(=O)c1c([S@+](C)[O-])c(-c2ccccc2)nc2ccccc12)c1ccccc1` came in with a clearance in [1] of 60 mL/min/kg. For the same molecule, on Neuromedin-K receptor, the EC50 worked out at 3.7 nM. The thermodynamic solubility in series [2] was 270 µM (≈ 116 µg/mL). The Ratio EC50 is more than 2700 in series [3] and 1860 in series [5]. Further, in the series on MDR1 [4], the apparent permeability (Papp) is 28 ×10⁻⁶ cm/s. The Activity result with Gerbillinae is “Dose-dependent effect”. Further, the ED50 in the series with Gerbillinae amounted to 0.75 µmol/kg. Further, in [6], the Kp at 1 h was 0.4. The same molecule showed a half-life in series [7] of 3 h. This molecule also had a logD in series [8] of 3. In series [9], the INH is more than 33 µM. This molecule also displayed an intrinsic metabolic clearance (microsomal CLint) in series [10] of 23 µL/min/mg. Moreover, the efflux ratio with MDR1 [11] was 1.3. This molecule gave a bioavailability in series [12] of 60%.
As to `CC[C@H](NC(=O)c1c(C[S@+](C)[O-])c(-c2ccccc2)nc2ccccc12)c1ccccc1`, the EC50 at Neuromedin-K receptor was 5.3 nM. Moreover, in series [13], the clearance was determined as 2.3 mL/min/kg. In addition, the solubility (thermodynamic) in [2] came to 53 µM (≈ 23.5 µg/mL). The half-life in series [14] is 6.7 h. The results for the Ratio EC50 in series [3] and in [5] were more than 660 and 170, respectively. Moreover, in [15], the bioavailability came out at 89%. In the series on MDR1 [4], the apparent permeability (Papp) was determined as 9.9 ×10⁻⁶ cm/s. Besides, in the series on Gerbillinae, the ED50 worked out at 2 µmol/kg. The log distribution coefficient (logD) in series [8] was determined as 3.5. This molecule also gave an INH in series [9] of more than 33 µM. In addition, the intrinsic clearance (microsomal CLint) in series [10] came to 8.4 µL/min/mg. Further, the efflux ratio in the series with MDR1 [11] came out at 3.7.

Usually clearance stands for a measure of how efficiently the substance is removed, as volume per time. Read a low clearance as inefficient removal. What is called EC50 is the concentration needed to bring the measured effect to its halfway point. The thermodynamic solubility is solubility found after equilibrating the solid with the medium. By Papp is commonly meant a coefficient for how fast a substance crosses the barrier. The term ED50 denotes the dose that gives a 50% effect, or the effect in half of the subjects. As usually defined, the half-life is how long it takes for the measured level to halve. For orientation: logD means lipophilicity at a set pH, counting ionised and neutral species. Read a low logD as lower lipophilicity. Usually microsomal CLint stands for the capacity of the preparation to metabolise the compound, expressed as a volume cleared per time. The low end stands for greater metabolic stability, the high end for faster metabolism. Usually efflux ratio stands for the permeability from basolateral to apical divided by that in the opposite direction, in the common usage. For orientation: bioavailability means dose-corrected exposure relative to a reference, in per cent.

The values above are taken from ChEMBL document CHEMBL1681732, “Synthesis and SAR of sulfoxide substituted carboxyquinolines as NK3 receptor antagonists” (Bioorg Med Chem Lett, 2011).
